One block for each compound: values may come before it. *1 amine or outer side, *2 acyl side, *3 side chain or, on linkers, in order; H or OH if unused. Where a SMILES comes first, the peptide text is derived from it. Bridges are numbered along the chain shown (N, C = ends). [ ]: non-standard residue; d: D form. The star is where a group is joined. Staurosporine = CO[C@@H]1[C@H](N(C)*)C[C@H]2O[C@]1(C)n1c3ccccc3c3c4c(c5c6ccccc6n2c5c31)C(=O)NC4; Suc = O=C(CCC(=O)[*:2])[*:1]; Dap = NC[C@H](N)C(=O)O; βAla = NCCC(=O)O
Assays:
[1] = target: T1, Serine/threonine-protein kinase Chk1 (Homo sapiens) (UniProt O14757); test: Binding affinity to human CHEK1 at 500 nM by cell-based competition binding assay relative to control in presence of DTT
T1 sequence (whole entry): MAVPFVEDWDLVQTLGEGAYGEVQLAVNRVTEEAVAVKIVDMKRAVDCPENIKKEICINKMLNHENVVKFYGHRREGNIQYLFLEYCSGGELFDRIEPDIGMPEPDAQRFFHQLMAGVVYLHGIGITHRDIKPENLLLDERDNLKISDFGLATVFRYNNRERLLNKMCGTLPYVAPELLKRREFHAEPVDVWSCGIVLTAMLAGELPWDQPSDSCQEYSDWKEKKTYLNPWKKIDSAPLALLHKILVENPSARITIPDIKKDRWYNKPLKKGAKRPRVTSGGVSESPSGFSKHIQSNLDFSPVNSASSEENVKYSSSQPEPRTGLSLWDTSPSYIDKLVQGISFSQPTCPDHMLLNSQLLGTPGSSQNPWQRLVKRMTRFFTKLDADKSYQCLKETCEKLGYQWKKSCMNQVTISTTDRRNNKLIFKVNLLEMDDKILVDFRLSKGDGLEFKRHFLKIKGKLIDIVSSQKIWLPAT
Summary of the method: (§1)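 Commercial (Ambit) competitive kinase-binding panel of 90 kinases measured the binding profile. Run under reducing conditions of 7.5 mM DTT. Binding is expressed relative to control.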

[2] = target: Ephrin type-A receptor 2 (Homo sapiens) (UniProt P29317); test: Binding affinity to human EPHA2 at 500 nM by cell-based competition binding assay relative to control in presence of DTT; summary of the method: as §1
[3] = target: Tyrosine-protein kinase receptor UFO (Homo sapiens) (UniProt P30530); test: Binding affinity to human AXL at 500 nM by cell-based competition binding assay relative to control in presence of DTT
Chain of Tyrosine-protein kinase receptor UFO (Homo sapiens) (P30530 whole entry): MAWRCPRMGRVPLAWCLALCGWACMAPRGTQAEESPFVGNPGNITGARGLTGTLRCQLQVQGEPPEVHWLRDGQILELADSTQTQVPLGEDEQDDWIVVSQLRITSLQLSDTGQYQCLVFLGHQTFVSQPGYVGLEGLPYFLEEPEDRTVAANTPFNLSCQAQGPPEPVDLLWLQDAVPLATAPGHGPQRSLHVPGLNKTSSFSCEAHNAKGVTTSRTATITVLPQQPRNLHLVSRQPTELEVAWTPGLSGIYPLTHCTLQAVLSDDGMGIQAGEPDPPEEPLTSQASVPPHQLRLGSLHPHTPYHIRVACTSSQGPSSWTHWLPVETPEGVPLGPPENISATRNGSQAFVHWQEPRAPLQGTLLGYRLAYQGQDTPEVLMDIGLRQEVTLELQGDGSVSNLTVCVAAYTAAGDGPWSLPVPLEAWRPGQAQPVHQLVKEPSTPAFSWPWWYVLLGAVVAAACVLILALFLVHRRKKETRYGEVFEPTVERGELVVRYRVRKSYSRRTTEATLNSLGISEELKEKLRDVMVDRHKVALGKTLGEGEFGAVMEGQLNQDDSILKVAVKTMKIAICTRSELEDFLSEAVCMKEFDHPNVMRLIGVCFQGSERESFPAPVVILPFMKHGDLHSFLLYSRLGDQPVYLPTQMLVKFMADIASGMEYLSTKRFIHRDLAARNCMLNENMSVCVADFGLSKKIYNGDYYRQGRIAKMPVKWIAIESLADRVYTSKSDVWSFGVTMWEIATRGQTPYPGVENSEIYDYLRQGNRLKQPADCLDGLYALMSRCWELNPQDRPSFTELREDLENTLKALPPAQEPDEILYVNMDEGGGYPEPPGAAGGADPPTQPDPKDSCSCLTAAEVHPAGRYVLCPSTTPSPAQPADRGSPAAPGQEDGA
Summary of the method: (§2)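 Kinase binding profiling ran on a commercial (Ambit) competitive binding screen against a panel of 90 kinases. The screen used reducing conditions with 7.5 mM DTT. To withstand the DTT, the bivalent ligand was tested as its amide isostere, with the disulfide replaced. A staurosporine derivative carrying a 3 β-alanine linker was run as the reference compound.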

[4] = target: Cyclin-dependent kinase 19 (Homo sapiens) (UniProt Q9BWU1); test: Binding affinity to human CDK11 at 500 nM by cell-based competition binding assay relative to control in presence of DTT; summary of the method: as §2
Chain of Cyclin-dependent kinase 19 (Homo sapiens) (Q9BWU1 whole entry): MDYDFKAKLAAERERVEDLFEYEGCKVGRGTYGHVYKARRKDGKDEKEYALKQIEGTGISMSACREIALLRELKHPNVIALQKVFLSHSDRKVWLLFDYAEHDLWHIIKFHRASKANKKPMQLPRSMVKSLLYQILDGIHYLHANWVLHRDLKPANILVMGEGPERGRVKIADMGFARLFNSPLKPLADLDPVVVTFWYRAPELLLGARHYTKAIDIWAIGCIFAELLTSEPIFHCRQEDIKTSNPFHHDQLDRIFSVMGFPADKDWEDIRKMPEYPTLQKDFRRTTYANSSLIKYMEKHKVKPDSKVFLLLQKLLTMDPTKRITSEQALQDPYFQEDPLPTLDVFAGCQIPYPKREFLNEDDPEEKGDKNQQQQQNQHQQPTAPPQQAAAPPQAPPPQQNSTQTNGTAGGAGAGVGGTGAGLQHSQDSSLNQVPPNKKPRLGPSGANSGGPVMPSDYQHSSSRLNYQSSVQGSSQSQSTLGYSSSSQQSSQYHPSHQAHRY

[5] = target: MAP kinase-interacting serine/threonine-protein kinase 2 (Homo sapiens) (UniProt Q9HBH9); test: Binding affinity to human MKNK2 at 500 nM by cell-based competition binding assay relative to control in presence of DTT
Chain of MAP kinase-interacting serine/threonine-protein kinase 2 (Homo sapiens) (Q9HBH9 whole entry, looked up): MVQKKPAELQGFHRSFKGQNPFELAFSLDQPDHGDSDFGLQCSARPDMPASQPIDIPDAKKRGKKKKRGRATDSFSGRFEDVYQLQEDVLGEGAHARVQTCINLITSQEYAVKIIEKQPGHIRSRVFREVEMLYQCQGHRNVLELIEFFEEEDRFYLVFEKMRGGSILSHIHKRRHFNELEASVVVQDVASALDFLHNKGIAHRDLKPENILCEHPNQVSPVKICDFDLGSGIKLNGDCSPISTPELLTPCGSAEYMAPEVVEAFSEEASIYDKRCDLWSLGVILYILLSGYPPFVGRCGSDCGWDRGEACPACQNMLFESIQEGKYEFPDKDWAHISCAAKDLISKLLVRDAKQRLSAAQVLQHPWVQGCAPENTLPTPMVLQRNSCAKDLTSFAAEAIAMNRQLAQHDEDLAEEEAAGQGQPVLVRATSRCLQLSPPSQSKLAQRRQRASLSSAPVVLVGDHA

[6] = target: Serine/threonine-protein kinase PAK 2 (Homo sapiens) (UniProt Q13177); test: Binding affinity to human PAK2 at 500 nM by cell-based competition binding assay relative to control in presence of DTT
Chain of Serine/threonine-protein kinase PAK 2 (Homo sapiens) (Q13177 whole entry): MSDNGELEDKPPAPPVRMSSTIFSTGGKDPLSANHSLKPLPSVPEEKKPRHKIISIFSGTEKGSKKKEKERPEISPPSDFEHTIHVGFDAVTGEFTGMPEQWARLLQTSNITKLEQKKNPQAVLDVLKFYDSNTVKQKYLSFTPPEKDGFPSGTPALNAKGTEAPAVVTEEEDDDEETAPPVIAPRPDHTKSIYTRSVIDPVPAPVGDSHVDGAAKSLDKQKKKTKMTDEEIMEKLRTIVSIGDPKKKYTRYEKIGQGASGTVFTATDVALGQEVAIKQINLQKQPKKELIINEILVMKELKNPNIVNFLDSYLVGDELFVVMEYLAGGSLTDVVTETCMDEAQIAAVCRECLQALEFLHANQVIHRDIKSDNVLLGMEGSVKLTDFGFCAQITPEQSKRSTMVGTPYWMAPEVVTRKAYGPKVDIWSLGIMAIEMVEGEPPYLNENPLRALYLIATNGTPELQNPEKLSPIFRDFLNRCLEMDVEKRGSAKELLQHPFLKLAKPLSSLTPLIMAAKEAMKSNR

[7] = target: Receptor tyrosine-protein kinase erbB-2 (Homo sapiens) (UniProt P04626); test: Binding affinity to human ERBB2 at 200 nM by cell-based competition binding assay relative to control in presence of DTT; summary of the method: as §1
[8] = target: Tyrosine-protein kinase JAK2 (Homo sapiens) (UniProt O60674); test: Binding affinity to human JAK2 kinase domain 2 at 200 nM by cell-based competition binding assay relative to control in presence of DTT
Chain of Tyrosine-protein kinase JAK2 (Homo sapiens) (O60674 whole entry, the tested form may be a part): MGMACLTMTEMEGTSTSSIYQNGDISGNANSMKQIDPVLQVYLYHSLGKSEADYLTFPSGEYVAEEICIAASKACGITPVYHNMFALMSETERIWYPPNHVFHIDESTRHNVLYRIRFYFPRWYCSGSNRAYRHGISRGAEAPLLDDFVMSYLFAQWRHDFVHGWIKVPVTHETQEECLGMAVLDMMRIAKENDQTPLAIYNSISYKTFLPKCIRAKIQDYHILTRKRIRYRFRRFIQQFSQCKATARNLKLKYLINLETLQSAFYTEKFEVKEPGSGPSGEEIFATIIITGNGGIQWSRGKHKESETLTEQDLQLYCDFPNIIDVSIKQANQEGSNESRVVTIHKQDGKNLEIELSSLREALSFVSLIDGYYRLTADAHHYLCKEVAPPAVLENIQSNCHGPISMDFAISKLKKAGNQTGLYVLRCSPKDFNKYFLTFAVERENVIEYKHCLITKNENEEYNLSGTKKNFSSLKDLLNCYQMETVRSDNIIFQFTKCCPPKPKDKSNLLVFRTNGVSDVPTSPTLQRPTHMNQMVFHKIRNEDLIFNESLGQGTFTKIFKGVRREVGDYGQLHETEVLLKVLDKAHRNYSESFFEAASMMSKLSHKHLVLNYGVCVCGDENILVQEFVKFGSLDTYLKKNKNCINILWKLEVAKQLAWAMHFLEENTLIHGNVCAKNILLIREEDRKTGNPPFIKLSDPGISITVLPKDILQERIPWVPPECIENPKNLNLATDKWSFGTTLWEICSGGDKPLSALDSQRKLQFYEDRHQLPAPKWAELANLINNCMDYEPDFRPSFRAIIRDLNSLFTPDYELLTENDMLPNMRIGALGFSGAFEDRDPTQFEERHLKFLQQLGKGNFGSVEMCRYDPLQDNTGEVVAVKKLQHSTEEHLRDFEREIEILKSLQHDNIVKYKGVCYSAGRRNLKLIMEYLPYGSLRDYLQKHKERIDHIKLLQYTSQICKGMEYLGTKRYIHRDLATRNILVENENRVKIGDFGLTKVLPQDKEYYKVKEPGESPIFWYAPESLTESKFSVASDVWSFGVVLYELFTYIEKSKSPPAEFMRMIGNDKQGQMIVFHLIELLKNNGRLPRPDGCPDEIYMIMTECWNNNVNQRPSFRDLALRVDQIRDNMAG
Summary of the method: (§3)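 Competition binding screen (Ambit) across a panel of 90 kinases, scoring test ligand displacement of each kinase's binding relative to control. The screen ran under reducing conditions with 7.5 mM DTT.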

[9] = tested on: Mast/stem cell growth factor receptor Kit (Homo sapiens), P10721 [D816V]; test: Binding affinity to human KIT D816V mutant at 200 nM by cell-based competition binding assay relative to control in presence of DTT; summary of the method: as §3
[10] = target: Phosphatidylinositol 4,5-bisphosphate 3-kinase catalytic subunit alpha isoform (Homo sapiens) (UniProt P42336); test: Binding affinity to human PIK3Calpha at 200 nM by cell-based competition binding assay relative to control in presence of DTT
Chain of Phosphatidylinositol 4,5-bisphosphate 3-kinase catalytic subunit alpha isoform (Homo sapiens) (P42336 whole entry, canonical isoform): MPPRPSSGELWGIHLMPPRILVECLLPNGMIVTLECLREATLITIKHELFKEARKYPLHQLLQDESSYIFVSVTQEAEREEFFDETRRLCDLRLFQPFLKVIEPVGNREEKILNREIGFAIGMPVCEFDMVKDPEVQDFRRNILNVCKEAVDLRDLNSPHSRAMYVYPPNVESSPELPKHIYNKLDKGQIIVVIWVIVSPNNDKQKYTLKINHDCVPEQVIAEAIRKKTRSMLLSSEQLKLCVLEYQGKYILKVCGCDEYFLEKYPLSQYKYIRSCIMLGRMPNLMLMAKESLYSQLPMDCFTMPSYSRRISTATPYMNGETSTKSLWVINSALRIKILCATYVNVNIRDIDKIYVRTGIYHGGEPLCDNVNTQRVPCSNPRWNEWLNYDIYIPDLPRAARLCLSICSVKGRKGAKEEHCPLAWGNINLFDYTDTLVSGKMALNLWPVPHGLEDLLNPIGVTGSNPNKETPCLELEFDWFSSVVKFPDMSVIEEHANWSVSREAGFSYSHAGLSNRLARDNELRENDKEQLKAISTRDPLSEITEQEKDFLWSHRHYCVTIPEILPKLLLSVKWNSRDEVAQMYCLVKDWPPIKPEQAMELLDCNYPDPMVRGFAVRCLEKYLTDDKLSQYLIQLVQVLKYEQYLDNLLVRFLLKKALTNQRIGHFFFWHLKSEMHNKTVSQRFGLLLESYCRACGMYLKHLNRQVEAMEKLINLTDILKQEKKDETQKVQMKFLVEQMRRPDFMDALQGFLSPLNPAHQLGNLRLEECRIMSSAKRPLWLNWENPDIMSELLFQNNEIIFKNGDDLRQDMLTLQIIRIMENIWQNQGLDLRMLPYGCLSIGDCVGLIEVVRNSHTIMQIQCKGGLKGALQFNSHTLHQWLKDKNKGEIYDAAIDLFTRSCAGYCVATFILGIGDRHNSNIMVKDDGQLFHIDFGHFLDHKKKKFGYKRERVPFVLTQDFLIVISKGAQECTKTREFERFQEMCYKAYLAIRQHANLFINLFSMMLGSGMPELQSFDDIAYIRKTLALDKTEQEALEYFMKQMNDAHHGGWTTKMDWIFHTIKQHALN

[11] = target: T2, Activin receptor type-1B (Homo sapiens) (UniProt P36896); test: Binding affinity to human ACVR1B at 200 nM by cell-based competition binding assay relative to control in presence of DTT; summary of the method: as §2
T2 sequence (whole entry): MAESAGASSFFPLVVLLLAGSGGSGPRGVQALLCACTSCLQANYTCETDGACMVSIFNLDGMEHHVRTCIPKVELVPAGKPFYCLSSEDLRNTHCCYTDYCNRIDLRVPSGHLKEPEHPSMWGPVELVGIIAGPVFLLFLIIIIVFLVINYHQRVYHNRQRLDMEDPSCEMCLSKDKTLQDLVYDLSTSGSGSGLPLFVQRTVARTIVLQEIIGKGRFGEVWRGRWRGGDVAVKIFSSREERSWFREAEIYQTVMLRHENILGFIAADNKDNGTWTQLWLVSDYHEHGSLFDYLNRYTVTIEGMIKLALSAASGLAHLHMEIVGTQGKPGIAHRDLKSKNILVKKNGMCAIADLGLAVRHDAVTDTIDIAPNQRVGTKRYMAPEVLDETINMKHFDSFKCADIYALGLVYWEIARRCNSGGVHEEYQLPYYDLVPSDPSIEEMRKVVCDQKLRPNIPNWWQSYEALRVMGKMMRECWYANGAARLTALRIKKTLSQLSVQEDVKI

[12] = target: Tyrosine-protein kinase receptor UFO (Homo sapiens) (UniProt P30530); test: Binding affinity to human AXL at 200 nM by cell-based competition binding assay relative to control in presence of DTT; summary of the method: as §2
[13] = target: Cyclin-dependent kinase 2 (Homo sapiens) (UniProt P24941); test: Binding affinity to human CDK2 at 200 nM by cell-based competition binding assay relative to control in presence of DTT; summary of the method: as §2
[14] = target: T2, Activin receptor type-1B (Homo sapiens); test: Binding affinity to human ACVR1B at 50 nM by cell-based competition binding assay relative to control in presence of DTT; summary of the method: as §2
[15] = target: Tyrosine-protein kinase receptor UFO (Homo sapiens) (UniProt P30530); test: Binding affinity to human AXL at 50 nM by cell-based competition binding assay relative to control in presence of DTT; summary of the method: as §2
[16] = target: Cyclin-dependent kinase 2 (Homo sapiens) (UniProt P24941); test: Binding affinity to human CDK2 at 50 nM by cell-based competition binding assay relative to control in presence of DTT; summary of the method: as §2
[17] = target: Proto-oncogene tyrosine-protein kinase receptor Ret (Homo sapiens) (UniProt P07949); test: Binding affinity to human RET at 50 nM by cell-based competition binding assay relative to control in presence of DTT
[18] = target: Receptor tyrosine-protein kinase erbB-4 (Homo sapiens) (UniProt Q15303); test: Binding affinity to human ERBB4 at 50 nM by cell-based competition binding assay relative to control in presence of DTT; summary of the method: as §1
[19] = target: Insulin-like growth factor 1 receptor (Homo sapiens) (UniProt P08069); test: Binding affinity to human IGF1R at 50 nM by cell-based competition binding assay relative to control in presence of DTT; summary of the method: as §3

Activity [1]: 54%
Activity [2]: 80%
Activity [3]: 8%
Activity [4]: 61%
Activity [5]: 39%
Activity [6]: 14%
SMILES: CO[C@@H]1[C@H](N(C)C(=O)CCC(=O)NCCC(=O)NCCC(=O)NCCC(N)=O)C[C@H]2O[C@]1(C)n1c3ccccc3c3c4c(c5c6ccccc6n2c5c31)C(=O)NC4

Activity [7]: 100%
Activity [8]: 4%
Activity [9]: 0.65%
Activity [10]: 89%
Activity [11]: 95%
Activity [12]: 58%
Activity [13]: 100%
SMILES: CO[C@@H]1[C@H](N(C)C(=O)CCC(=O)NCCC(=O)NCCC(=O)NCCC(=O)NCCC(=O)NCCC(=O)NCCC(=O)NCCC(=O)N[C@H]2CSSC[C@@H](C(=O)NCC(N)=O)NC(=O)CNC(=O)[C@H](Cc3ccccc3)NC(=O)[C@H](C(C)C)NC(=O)[C@H](CCCNC(=N)N)NC(=O)[C@H](Cc3ccccc3)NC(=O)[C@H](C(C)C)NC2=O)C[C@H]2O[C@]1(C)n1c3ccccc3c3c4c(c5c6ccccc6n2c5c31)C(=O)NC4 ({Staurosporine-Suc-βAla-βAla-βAla-βAla-βAla-βAla-βAla}-CVFRVFGCG-NH2; disulfide 1-8)

Activity [14]: 100%
Activity [15]: 81%
Activity [16]: 100%
Activity [17]: 94%
Activity [18]: 100%
Activity [19]: 100%
SMILES: CO[C@@H]1[C@H](N(C)C(=O)CCC(=O)NCCC(=O)NCCC(=O)NCCC(=O)NCCC(=O)NCCC(=O)NCCC(=O)NCCC(=O)N[C@H]2CNC(=O)C[C@@H](C(N)=O)NC(=O)CNC(=O)[C@H](Cc3ccccc3)NC(=O)[C@H](C(C)C)NC(=O)[C@H](CCCNC(=N)N)NC(=O)[C@H](Cc3ccccc3)NC(=O)[C@H](C(C)C)NC2=O)C[C@H]2O[C@]1(C)n1c3ccccc3c3c4c(c5c6ccccc6n2c5c31)C(=O)NC4 ({Staurosporine-Suc-βAla-βAla-βAla-βAla-βAla-βAla-βAla}-[Dap]VFRVFGD-NH2; lactam 1-8)

— ChEMBL document CHEMBL1152541, “Staurosporine tethered peptide ligands that target cAMP-dependent protein kinase (PKA): optimization and selectivity profiling” (Bioorg Med Chem, 2009)
